Measured values pooled from the literature.
Compare with care: the assays were run in different laboratories.
Target: Serine/threonine-protein kinase LATS1 (LATS1, Homo sapiens, UniProt O95835)
Sequence (O95835 1-1130, as in one of the studies): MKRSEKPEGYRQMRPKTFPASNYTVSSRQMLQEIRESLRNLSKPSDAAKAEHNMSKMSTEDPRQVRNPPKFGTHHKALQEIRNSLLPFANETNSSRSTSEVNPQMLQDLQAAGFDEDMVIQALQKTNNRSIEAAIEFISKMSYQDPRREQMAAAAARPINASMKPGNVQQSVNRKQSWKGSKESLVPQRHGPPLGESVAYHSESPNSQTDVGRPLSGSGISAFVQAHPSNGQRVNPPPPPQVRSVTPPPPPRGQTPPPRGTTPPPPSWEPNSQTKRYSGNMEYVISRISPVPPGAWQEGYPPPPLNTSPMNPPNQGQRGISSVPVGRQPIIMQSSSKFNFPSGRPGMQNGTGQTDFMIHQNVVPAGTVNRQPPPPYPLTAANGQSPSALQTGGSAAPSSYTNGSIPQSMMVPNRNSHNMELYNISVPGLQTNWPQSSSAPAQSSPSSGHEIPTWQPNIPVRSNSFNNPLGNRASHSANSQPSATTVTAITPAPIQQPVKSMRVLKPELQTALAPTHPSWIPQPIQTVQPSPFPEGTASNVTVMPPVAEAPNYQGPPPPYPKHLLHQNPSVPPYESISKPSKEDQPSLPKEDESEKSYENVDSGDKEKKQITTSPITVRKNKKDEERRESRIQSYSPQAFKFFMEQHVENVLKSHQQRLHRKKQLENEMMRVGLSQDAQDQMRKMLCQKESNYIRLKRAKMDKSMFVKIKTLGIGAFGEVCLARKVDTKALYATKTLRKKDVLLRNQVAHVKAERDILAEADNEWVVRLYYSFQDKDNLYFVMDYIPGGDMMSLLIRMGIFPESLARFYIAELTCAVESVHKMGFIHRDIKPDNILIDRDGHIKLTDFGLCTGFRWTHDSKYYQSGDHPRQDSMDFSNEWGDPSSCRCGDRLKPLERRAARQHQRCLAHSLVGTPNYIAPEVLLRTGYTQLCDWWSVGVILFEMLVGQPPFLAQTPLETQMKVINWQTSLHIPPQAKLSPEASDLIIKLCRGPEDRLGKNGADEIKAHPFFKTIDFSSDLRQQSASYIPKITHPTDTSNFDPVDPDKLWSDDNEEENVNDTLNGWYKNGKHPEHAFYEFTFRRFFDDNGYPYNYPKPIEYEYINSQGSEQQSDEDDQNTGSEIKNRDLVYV

SMILES | read-out | method | tested at | remaining binding
O=C(NCCCN1CCOCC1)c1ccc(Nc2ncc(Cl)c(-c3ccc(Cl)s3)n2)cc1 | binding | competition with immobilised ligand | 1 µM | 42%
C[C@H]1CCN(c2nccc(-c3cnn4ncccc34)n2)C1 | binding |  | 1 µM | 100%
COc1cnc(Nc2cccc(S(N)(=O)=O)c2)nc1N1CCN(c2ccccc2)C(=O)C1 | binding | competition with immobilised ligand | 1 µM | 90%
NS(=O)(=O)c1cc(NC(=O)Cc2ccccc2)ccc1Oc1cccc(Cl)c1 | cell-free assay | competition with immobilised ligand | 1 µM | 79%
N[C@@H]1CCN(c2nccc(-c3cnn4ncccc34)n2)C1 | binding |  | 1 µM | 100%
O=C(Nc1c[nH]nc1C(=O)NC1CCNCC1)c1cc(F)cc(F)c1 | binding | competition with immobilised ligand | 1 µM | 100%
Cc1cnn2ncc(-c3ccnc(N(C)C)n3)c2c1 | binding |  | 1 µM | 48%
FC(F)(F)Oc1cccc(-c2cnc3ccc(-c4ccncc4)nn23)c1 | cell-free assay | competition with immobilised ligand | 5 µM | 100%
O=C(c1ccc(Nc2nccc(-c3cc4ccccc4s3)n2)cc1)N1CCC(N2CCCC2)CC1 | binding | competition with immobilised ligand | 1 µM | 93%
COc1ccnn2ncc(-c3ccnc(N(C)C)n3)c12 | binding |  | 1 µM | 100%
O=C(NCCCC1CCCCC1)c1ccc(CNC(=O)c2cnn(-c3ccccc3)c2C(F)(F)F)cc1 | cell-free assay | competition with immobilised ligand | 0.1 µM | 100%
COc1cnc(Nc2cccc(S(N)(=O)=O)c2)nc1N1CCN(c2ccccc2)CC1 | binding | competition with immobilised ligand | 1 µM | 100%
Cc1nc(Cc2cccc(C(F)(F)F)c2)sc1-c1ccc(C(N)=O)nc1 | cell-free assay | competition with immobilised ligand | 1 µM | 100%
Cc1cnc(Nc2ccc(C(=O)N3CCC(N4CCCC4)CC3)cc2)nc1-c1cc2ccccc2s1 | binding | competition with immobilised ligand | 1 µM | 89%
O=C(O)c1cc(-c2ccc(C3CCNCC3)cc2)c2ccc(-c3ccc(C(F)(F)F)cc3)cc2c1 | cell-free assay | competition with immobilised ligand | 1 µM | 88%
COc1ncc2cc3ccccc3nc2c1C#N | cell-free assay | competition with immobilised ligand | 5 µM | 93%
O=C(Nc1ccc(Oc2ccc(F)cc2)cc1)N1CCc2ncccc2[C@H]1c1ccc(F)cc1 | cell-free assay | competition with immobilised ligand | 1 µM | 86%
c1cnn2ncc(-c3ccnc(N4CCC45COC5)n3)c2c1 | binding |  | 1 µM | 88%
O=C(O)[C@@H]1[C@@H](Cn2nnc3ccccc3c2=O)CC[C@H]1C(=O)c1ccc(OCCC2CCOCC2)cc1 | cell-free assay | competition with immobilised ligand | 1 µM | 90%
CN(CCCC(F)(F)F)c1nccc(-c2cnn3ncccc23)n1 | binding |  | 1 µM | 78%
